Reference: ChEMBL document CHEMBL1145520, “RAS-RAF-MEK-dependent oxidative cell death involving voltage-dependent anion channels” (Nature, 2007)
Active and inactive are the calls of the source. The calls are words filed in the database; no cut-off is given here.

How the values were obtained:
[1] = tested on: BJ; assay: Induction of cell death in human BJ cells expressing TERT, LT, ST and RAS G12V mutant genes cells in presence of MEK 1/2 inhibitor by trypan blue exclusion method; assay type: functional, cell-based
Method in brief: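 BJ-TERT/LT/ST/RASV12 cells were co-treated for 48 h with 1.5 µM erastin plus 20 µM U0126, 10 µM MEK inhibitor I or 50 µM MEK1/2 inhibitor. Viability was measured by automated Trypan blue exclusion of trypsinized cells resuspended in growth medium; n = 2 or 3.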

[2] = tested on: HT-1080; assay: Induction of cell death in human HT1080 cells in presence of MEK inhibitor by trypan blue exclusion method; assay type: functional, cell-based
[3] = target: T1, Mitogen-activated protein kinase; ERK1/ERK2 (Homo sapiens) (UniProt P27361+P28482); assay: Effect on ERK1/2 phosphorylation in TERT expressing human BJ cells by Western blot; assay type: cell-based
Method in brief: (§1)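 Washed cells were lysed in pH 7.4 HEPES buffer containing orthovanadate, NaF, pyrophosphate, β-glycerophosphate and protease inhibitors. Lysates were run on SDS-PAGE, transferred to PVDF and blocked 1 h at room temperature. Blots were probed with a multiplex phospho-signalling antibody cocktail and read by infrared fluorescence scanning.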

[4] = tested on: A673; assay: Induction of PARP1 cleavage in human A673 cells; assay type: functional, cell-based
Method in brief: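 Cells were left untreated or given staurosporine or erastin for 6 or 8 h. Lysates were analysed by western blot for full-length and cleaved PARP1, with actin as loading control.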

[5] = tested on: HT-1080; assay: Suppression of induction of cell death in human HT1080 cells at […] by Alamar Blue assay in presence of glutathione; assay type: functional, cell-based
[6] = tested on: SW872; assay: Induction of cell death in human SW872 cells; assay type: functional
[7] = target: T1, Mitogen-activated protein kinase; ERK1/ERK2 (Homo sapiens); assay: Effect on ERK1/2 phosphorylation in human HL60 cells by Western blot; assay type: cell-based; details: HL-60; method in brief: as §1
[8] = tested on: BJ; assay: Induction of cytochrome c release in cytosolic fraction of human BJ cells expressing TERT, LT, ST and RAS G12V mutant genes at 20 ug/ml; assay type: functional, cell-based
Method in brief: (§2)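 BJ-TERT/LT/ST/RASV12 cells seeded 3 × 10^6 per dish, incubated overnight at 37 °C, 5% CO2, then exposed to erastin 20 µg/ml for 6–26 h. Fractionated on ice by needle lysis: nuclei spun out at 400g, mitochondria pelleted at 10,500g. Cytochrome c detected by western blot in cytosolic and mitochondrial fractions.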

[9] = target: Non-selective voltage-gated ion channel VDAC2 (Homo sapiens, UniProt P45880); assay: Binding affinity to human VDAC2
[10] = target: T1, Mitogen-activated protein kinase; ERK1/ERK2 (Homo sapiens); assay: Effect on ERK1/2 phosphorylation in human U937 cells by Western blot; assay type: cell-based; details: U-937; method in brief: as §1
[11] = Induction of cell death in human MES-SA cells; assay type: functional, cell-based
[12] = target: T1, Mitogen-activated protein kinase; ERK1/ERK2 (Homo sapiens); assay: Effect on ERK1/2 phosphorylation in human SKES1 cells by Western blot; assay type: cell-based; method in brief: as §1
[13] = tested on: LNCaP; assay: Induction of cell death in human LNCaP cells; assay type: functional, cell-based
[14] = tested on: BJ; assay: Induction of mitochondrial structural integrity loss in human BJ cells expressing TERT, LT, ST and RAS G12V mutant genes cells at 37 uM after 10 hrs; assay type: functional, cell-based
Method in brief: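 BJ-TERT/LT/ST/RASV12 cells exposed 10 h to erastin (37 µM per legend; 20 µg/ml in methods), then fixed in 2.5% glutaraldehyde in 0.1 M Sorenson's buffer pH 7.2 and post-fixed in 1% OsO4. Sections stained with uranyl acetate/lead citrate.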

[15] = target: T1, Mitogen-activated protein kinase; ERK1/ERK2 (Homo sapiens); assay: Effect on ERK1/2 phosphorylation in human SW872 cells by Western blot; assay type: cell-based; method in brief: as §1
[16] = tested on: BJ; assay: Prevention of induction of cell death in human BJ cells expressing TERT, LT, ST and RAS G12V mutant genes cells after 24 hrs in presence of alpha-tocopherol; assay type: functional, cell-based
Method in brief: (§3)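 BJ-TERT/LT/ST/RASV12 cells treated 24 h with erastin across roughly 1–2.5 µM, together with DMSO or an antioxidant (α-tocopherol, BHT or β-carotene). Viability read afterwards.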

[17] = tested on: HeLa; assay: Induction of pro-caspase 3 cleavage in human HeLa cells; assay type: functional, cell-based
Method in brief: (§4)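 Cells either untreated, given staurosporine, or given erastin for 6–10 h, then lysed in HEPES pH 7.4 buffer with phosphatase and protease inhibitors. Lysates run on SDS-PAGE, blotted to PVDF, probed with antibodies detecting active caspase-3, with actin as loading control. Bands read on infrared imager.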

[18] = tested on: BJ; assay: Increase in intracellular oxidative species in human BJ cells expressing TERT, LT, ST and RAS G12V mutant genes cells at 4.6 uM; assay type: functional, cell-based
Method in brief: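 Cells seeded at 3 × 10^5 per 60 mm dish were grown overnight, then exposed to 4.6 erastin for 2–12 h; H2O2 for 5 min served as positive control. Cells were loaded with H2DCF-DA for 10 min, trypsinized, PBS-washed and stained with propidium iodide. Read-out was flow cytometry as percent of cells with DCF fluorescence in gate M1; n = 2.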

[19] = tested on: A673; assay: Induction of cell death in human A673 cells; assay type: functional, cell-based
[20] = tested on: HT-1080; assay: Induction of cell death in human HT1080 cells in presence of PD-98059 by trypan blue exclusion method; assay type: functional, cell-based
[21] = Induction of cell death in human Hs925.T cells; assay type: functional, cell-based
[22] = tested on: SJSA-1; assay: Induction of cell death in human SJSA1 cells; assay type: functional, cell-based
[23] = tested on: U2OS; assay: Induction of cell death in human U2OS cells; assay type: functional, cell-based
[24] = tested on: U-937; assay: Induction of cell death in human U937 cells; assay type: functional, cell-based
[25] = tested on: BJ; assay: Induction of pro-caspase 3 cleavage in human BJ cells expressing TERT, LT, ST and RAS G12V mutant genes; assay type: functional, cell-based; method in brief: as §4
[26] = tested on: BJ; assay: Induction of cell death in human BJ cells expressing TERT, LT, ST and RAS G12V mutant genes cells in presence of MEK inhibitor 2 by trypan blue exclusion method; assay type: functional, cell-based
[27] = tested on: HOS; assay: Induction of cell death in human HOS cells; assay type: functional, cell-based
[28] = tested on: BJ; assay: Induction of cytochrome c release in mitochondrial fraction of human BJ cell expressing TERT, LT, ST and RAS G12V mutant genes at 20 ug/ml; assay type: functional, cell-based; method in brief: as §2
[29] = Induction of cell death in human TC71 cells; assay type: functional, cell-based
[30] = Induction of cell death in human A431NS cells; assay type: functional
[31] = Induction of cell death in human Hs51.T cells; assay type: functional, cell-based
[32] = Induction of cell death in human SKUT cells; assay type: functional, cell-based
[33] = tested on: BJ; assay: Prevention of induction of cell death in human BJ cells expressing TERT, LT, ST and RAS G12V mutant genes cells after 24 hrs in presence of beta-carotene; assay type: functional, cell-based; method in brief: as §3
[34] = target: T1, Mitogen-activated protein kinase; ERK1/ERK2 (Homo sapiens); assay: Effect on ERK1/2 phosphorylation in human EWS502 cells by Western blot; assay type: cell-based; method in brief: as §1
[35] = Induction of cell death in human MX2 cells; assay type: functional, cell-based

T1 sequence (P27361 whole entry, looked up): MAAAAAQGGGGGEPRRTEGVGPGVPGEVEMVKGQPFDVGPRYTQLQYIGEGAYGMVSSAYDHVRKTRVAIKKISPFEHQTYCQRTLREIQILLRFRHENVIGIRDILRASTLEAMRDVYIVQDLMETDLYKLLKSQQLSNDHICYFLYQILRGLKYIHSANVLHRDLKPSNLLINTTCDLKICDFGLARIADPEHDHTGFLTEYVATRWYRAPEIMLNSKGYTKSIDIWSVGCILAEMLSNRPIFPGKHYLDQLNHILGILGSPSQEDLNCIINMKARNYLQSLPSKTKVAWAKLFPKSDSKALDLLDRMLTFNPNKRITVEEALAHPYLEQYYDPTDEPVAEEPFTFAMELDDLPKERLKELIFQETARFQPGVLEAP
T1 sequence (P28482 whole entry, looked up): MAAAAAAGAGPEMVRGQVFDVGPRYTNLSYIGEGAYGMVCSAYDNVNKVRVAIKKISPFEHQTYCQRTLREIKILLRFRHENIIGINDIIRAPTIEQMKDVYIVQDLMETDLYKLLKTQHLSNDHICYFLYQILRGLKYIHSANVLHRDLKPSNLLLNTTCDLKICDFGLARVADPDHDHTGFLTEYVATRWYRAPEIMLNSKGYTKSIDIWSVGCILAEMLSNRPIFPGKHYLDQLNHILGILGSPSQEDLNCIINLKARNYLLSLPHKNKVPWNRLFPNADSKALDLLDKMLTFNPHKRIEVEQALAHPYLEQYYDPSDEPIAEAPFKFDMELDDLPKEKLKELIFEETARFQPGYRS
Chain of Non-selective voltage-gated ion channel VDAC2 (P45880 whole entry): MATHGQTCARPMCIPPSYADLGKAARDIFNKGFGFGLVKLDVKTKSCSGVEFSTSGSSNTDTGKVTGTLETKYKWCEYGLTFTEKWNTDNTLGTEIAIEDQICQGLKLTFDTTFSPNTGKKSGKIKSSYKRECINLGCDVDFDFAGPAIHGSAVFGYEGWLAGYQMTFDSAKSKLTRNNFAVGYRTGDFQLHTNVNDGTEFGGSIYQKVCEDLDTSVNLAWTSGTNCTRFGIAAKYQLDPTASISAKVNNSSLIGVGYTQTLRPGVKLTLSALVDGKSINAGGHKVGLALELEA

Compound: CCOc1ccccc1-n1c(C(C)N2CCN(C(=O)COc3ccc(Cl)cc3)CC2)nc2ccccc2c1=O (configuration not stated) [ERASTIN]
- IC50 [1]: 2 µM
- IC50 [2]: 2.5 µM
- Activity [3]: 0.09 a.u.
- Activity [4]: inactive
- Activity [5]: Active
- Activity [6]: 0%
- Activity [7]: 0.1 a.u.
- Activity [8]: inactive
- Kd [9]: 0.112 µM
- Activity [10]: 0.27 a.u.
- Activity [11]: 100%
- EC50 ([11]; Homo sapiens, MES-SA): 3 µM
- Activity [12]: 0.25 a.u.
- Activity [13]: 32%
- EC50 ([13]; Homo sapiens, LNCaP): 6 µM
- Activity [14]: Active
- Activity [15]: 0.12 a.u.
- Activity [16]: Active
- Activity [17]: inactive
- Activity [18]: Active
- Activity [19]: 54%
- EC50 ([19]; Homo sapiens, A673): 30 µM
- IC50 [20]: 1 µM
- Activity [21]: 83%
- EC50 ([21]; Homo sapiens): 17 µM
- Activity [22]: 100%
- EC50 ([22]; Homo sapiens, SJSA-1): 12 µM
- Activity [23]: 96%
- EC50 ([23]; Homo sapiens, U2OS): 6 µM
- Activity [24]: 73%
- EC50 ([24]; Homo sapiens, U-937): 10 µM
- Activity [25]: inactive
- IC50 [26]: 0.9 µM
- Activity [27]: 100%
- EC50 ([27]; Homo sapiens, HOS): 17 µM
- Activity [28]: inactive
- Activity [29]: 92%
- EC50 ([29]; Homo sapiens, TC-71): 10 µM
- Activity [30]: 0%
- Activity [31]: 88%
- EC50 ([31]; Homo sapiens): 12 µM
- Activity [32]: 73%
- EC50 ([32]; Homo sapiens, SKUT): 4 µM
- Activity [33]: Active
- Activity [34]: 0.12 a.u.
- Activity [35]: 71%
- EC50 ([35]; Homo sapiens, MX2): 18 µM
